This is one part of a sample in which hits are shown more often than they occur.
bCat KO growth = beta-catenin-lacking colon tumor cell growth suppression; 140,000 compounds, 1.5% hits; HCT116 beta-catenin knockout viability, CellTiter-Glo, 60 h; stronger effect = lower value; viability, % at 10 µM;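 active = viability at or under a set limit, the compound median less 4 SD, cut at about 6% in these data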;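 also: 0% = Hyamine 1622 control at 20 µM and 100% = untreated cell control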
HCT116 PTEN-null = growth suppressors of cells with PTEN tumor suppressor deletion | HCT116 PTEN-null viability, CellTiter-Glo, 60 h; stronger effect = lower value | viability, % at 10 µM | 140,000 compounds, 1.2% hits;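 active = viability at or below a set limit, 4 SD under the median of all tested compounds, cut at about 3.7% in these data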;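 also: PTEN knockout HCT116 line with beta catenin targeted HCT116 as companion control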
Fibroblast inh = blocks proliferation of human lung fibroblasts; AID 719; LL 47 human lung fibroblast viability, ATP luminescence; stronger effect = lower value; 85,000 compounds, 1.1% hits; viability, % at 10 µM;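 active = viability at or below 50% in the single dose screen; inactive = viability above 50%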;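 also: compound exposure lasted 72 h before the ATP readout; 100% = median luminescence of untreated cell-only wells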
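Assay system: human lung fibroblast line LL 47, low passage. Input: 1,150 fibroblasts seeded per well. Times: overnight cell rest, 72 h compound treatment at 37 °C. Evaluation: % viability of median cell-only signal. Technique: luminescent ATP detection, CellTiter-Glo. Control set: cell-only wells, no compound.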
H69AR growth 86K = blocks growth of human H69AR lung tumor cells | H69AR lung tumor viability, ATP luminescence, 72 h; stronger effect = lower value | viability, % at 10 µM | 85,000 compounds, 6% hits | AID 598;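 active = viability at or below 40%; inactive = viability above 40%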;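 also: multidrug resistant small cell line overexpressing MRP-1 efflux transporter; 100% = mean luminescence of untreated control wells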
HUVEC inhibit = human endothelial cell proliferation inhibition; HUVEC proliferation, CellTiter-Glo luminescence, 72 h; stronger effect = lower value; viability, % at 10 µM (by protocol); 86,000 compounds, 1.1% hits; AID 648;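 active = viability at or below 30%; inactive = viability above 30%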;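 also: 100% = median luminescence of DMSO-only cell control wells on each plate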
Numbers without * were called inactive; . = no result shown.

SMILES	bCat KO growth	HCT116 PTEN-null	Fibroblast inh	H69AR growth 86K	HUVEC inhibit
COC(=O)c1ccc(C(=O)OC)c(NC(=S)N2CCC(C)CC2)c1	94	100	.	.	.
CCC(C)NC(=O)CCSc1ccc(C)cc1 (stereo not drawn)	95	90	.	.	.
Cc1sc2nc(CN3CCOCC3)nc(NCCc3ccccc3)c2c1C	79	88	97	30*	88
CCOc1ccccc1NC(=S)N(Cc1cc2ccc(C)cc2[nH]c1=O)CC1CCCN1CC (stereo not drawn)	2.5*	1.2*	.	.	.
O=C(Nc1nc2ccccc2s1)c1ccc(Cl)s1	85	83	105	79	98
O=C(Nc1ncc(S(=O)(=O)c2ccc([N+](=O)[O-])cc2)s1)c1cccc2ccccc12	43	40	.	.	.
COc1ccc(-c2cc(C(=O)Nc3c(C)nn(Cc4ccccc4Cl)c3C)no2)cc1	62	65	90	33*	88
CC(C)Cn1cc(C(=O)N2CCN(c3ccccn3)CC2)c2c3ccccc3n(C)c2c1=O	51	59	93	38*	70
Cc1ccccc1-n1c(O)c(/C=N/N2CCCCC2c2cccnc2)c(=O)[nH]c1=O (stereo not drawn)	81	88	.	.	.
CCCNC(=O)Cn1c(=O)/c(=C\c2ccc(-c3ccc([N+](=O)[O-])cc3)o2)s/c1=C\C(=O)C(C)(C)C	12	7	.	.	.
C=CCSc1nc(=O)n2cccc(C)c2n1	96	94	.	.	.
C#CCSc1nnc(-c2cccc3ccccc23)o1	.	.	65	21*	64
O=C(O)CCCCCN1C(=O)/C(=C\c2ccncc2)SC1=S	32	35	.	.	.
Cc1nn2c(-c3cccc(NC(=O)CSc4nc5ccccc5o4)c3)nnc2c2ccccc12	68	61	109	9.6*	72
CCOc1ccc(-c2nnc3n2N=C(c2ccc(OC)cc2)CS3)cc1	86	84	85	51	97
O=C(Nc1ccc(-c2nc3ccccc3[nH]2)cc1)c1ccc2c(c1)OCO2	2.6*	2.5*	.	.	.
CN(C)S(=O)(=O)c1ccc(S(=O)(=O)NC2CCOC(C)(C)C2)cc1 (stereo not drawn)	87	94	91	90	94
CCOc1ccc(C(=O)Nc2cc(C)c3c(=O)oc4ccccc4c3n2)cc1	83	91	69	19*	26*
CCOC(=O)Cc1c(C)nc2c(-c3ccc(Cl)cc3)c(C)[nH]n2c1=O	39	42	72	39*	64
Cc1cc2oc(=O)cc(CN3CCN(C/C=C/c4ccccc4)CC3)c2cc1O	2.3*	2.8*	.	.	.
O=C1N=C(N2CCOCC2)S/C1=C1\C(=O)N(Cc2ccccc2)c2ccccc21	80	70	77	29*	55
CCCOc1ccccc1NC(=O)/C=C/C(N)=O	101	106	60	2.1*	86
COc1ccccc1NC(=O)Cn1cnc2sc(C)c(S(=O)(=O)N3CCCCC3)c2c1=O	96	90	110	100	106
CCCCOc1ccccc1NC(=O)c1ccco1	96	98	99	82	94
COc1cccc(-c2nnc(NC(=O)C(C)C)o2)c1	91	74	99	81	97
SMILES	bCat KO growth	HCT116 PTEN-null	Fibroblast inh	H69AR growth 86K	HUVEC inhibit
O=C(COc1ccc(-c2nnco2)cc1)N1CCN(S(=O)(=O)c2ccc3ccccc3c2)CC1	79	78	88	36*	101
Cc1cc(NC(c2ccc(Cl)cc2)c2ccc3cccnc3c2O)no1 (stereo not drawn)	4.3*	10	8.1*	48	11*
CCN(CC)S(=O)(=O)c1ccc(N/N=C/c2cc(OC)ccc2O)nc1	2.7*	5	.	.	.
CCc1ccc(NC(=O)CSc2nc3cc(C(=O)OC)ccc3c(=O)n2CC2CCCO2)cc1 (stereo not drawn)	48	8	36*	3.5*	48
O=C(CN(c1cccc(Cl)c1)S(=O)(=O)c1ccc(Cl)cc1)N1CCc2ccccc2C1	66	65	.	.	.
Cc1ccc(C(NC(=O)N2CCOCC2)=C(Cl)Cl)cc1F	3.4*	1.4*	92	8.7*	103
Cc1cc(NCCCN2CCOCC2)n2nc(C)c(-c3ccc(F)cc3)c2n1	70	67	80	15*	73
CCn1nc(C(=O)OC(C(=O)c2c[nH]c3ccccc23)c2ccccc2)c2ccccc2c1=O (stereo not drawn)	89	86	.	.	.
Cc1cc(C)cc(NC(=O)NC2CCN(CC(=O)Nc3c(C)cc(C)cc3C)CC2)c1	.	.	125	81	79
Cc1ccc(NC(=O)C2C(c3ccccc3)C=CC(c3ccccc3)C2C(=O)O)cc1 (stereo not drawn)	94	86	.	.	.
CC(/C=N/Nc1nnc2c(n1)[nH]c1ccccc12)=C\c1ccco1	89	85	114	34*	97
CCn1c2ccccc2c2nnc(SCCCn3c(=O)[nH]c4ccccc43)nc21	59	78	93	23*	59
C=CCc1ccc(OCC(O)CN2CCC(Cc3ccccc3)CC2)c(OC)c1 (stereo not drawn)	22	29	85	21*	14*
CCC(C)Nc1nc(-c2cccc(OC)c2O)nc2ccccc12 (stereo not drawn)	2.5*	2.1*	75	4.9*	55
C=CCn1c(=O)c2ccccc2n2c(Sc3nnnn3-c3ccccc3)nnc12	79	80	.	51	91
c1ccc(-c2nc3cc(Oc4ccc5oc(-c6ccccn6)nc5c4)ccc3o2)nc1	.	.	97	95	95
N/C(=N\c1nc2ccccc2o1)NC(=O)c1ccccc1NC(=O)c1ccccc1	72	85	70	27*	70
COC(=O)c1c(C(=O)OC)n(CCCN)c2ccc(C)cc12	73	77	93	102	87
O=C(Nc1ccc(N2CCOCC2)c(Cl)c1)c1c(F)c(F)c(F)c(F)c1F	20	26	87	32*	90
Cc1ccc(Cl)c(NC(=O)COC(=O)c2ccccc2C(=O)c2ccc(Cl)c([N+](=O)[O-])c2)c1Cl	2.1*	2.0*	.	.	.
CCOC(=O)CSc1cccc2cccnc12	6.0*	2.7*	46*	0.3*	66
COc1ccc(N(CC(=O)NC(C)(C)C)S(=O)(=O)c2ccccc2)cc1OC	104	98	111	100	94
O=C(CCCSc1nnnn1-c1cccc2ccccc12)c1ccc(F)cc1	93	86	.	.	.
Cc1ccc(N2C(=O)CC(Sc3ncn[nH]3)C2=O)cc1C (stereo not drawn)	87	106	102	88	98
CC(C)CNC(=O)c1cccc(NC(=O)c2ccc(Cl)c([N+](=O)[O-])c2)c1	68	77	.	.	.
O=C(CN(C1CC1)S(=O)(=O)c1ccc(S(=O)(=O)N2CCCCCC2)cc1)Nc1ccccc1	95	99	93	37*	77
COC(=O)[C@H](Cc1ccccc1)NC(=O)NCc1cccs1	94	101	97	90	93
CC(=O)NCCC(=O)Nc1ccc(F)cc1C	104	94	106	91	100
